In ChEMBL document CHEMBL4831478, “Bispecific Estrogen Receptor α Degraders Incorporating Novel Binders Identified Using DNA-Encoded Chemical Library Screening” (J Med Chem, 2021):

Assays:
Estrogen receptor [1] = target: Estrogen receptor (Homo sapiens, UniProt P03372, D538G); assay: Binding affinity to ERalpha D538G mutant (unknown origin) expressed in Escherichia coli preincubated for 15 mins followed by ligand addition and measured after 1 hr by fluorescent polarization assay
Procedure, shortened: (§1)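 ERα LBD (aa 307–554), WT or D538G, S463P, Y537S, with N-terminal Avi-Tev-His tag, expressed in E. coli T7 Express (20 °C, 12 h, IPTG). Purified by Ni-NTA then size exclusion. Compound preincubated with protein 15 min, fluorescent ligand added, 1 h at room temperature. FP read ex 485/em 535 nm; duplicate runs averaged.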

Estrogen receptor [2] = target: Estrogen receptor (Homo sapiens, UniProt P03372, S463P); assay: Binding affinity to ERalpha S463P mutant (unknown origin) expressed in Escherichia coli preincubated for 15 mins followed by ligand addition and measured after 1 hr by fluorescent polarization assay; procedure, shortened: as §1
Chain of Estrogen receptor (Homo sapiens, UniProt P03372, S463P) (P03372 whole entry S463P): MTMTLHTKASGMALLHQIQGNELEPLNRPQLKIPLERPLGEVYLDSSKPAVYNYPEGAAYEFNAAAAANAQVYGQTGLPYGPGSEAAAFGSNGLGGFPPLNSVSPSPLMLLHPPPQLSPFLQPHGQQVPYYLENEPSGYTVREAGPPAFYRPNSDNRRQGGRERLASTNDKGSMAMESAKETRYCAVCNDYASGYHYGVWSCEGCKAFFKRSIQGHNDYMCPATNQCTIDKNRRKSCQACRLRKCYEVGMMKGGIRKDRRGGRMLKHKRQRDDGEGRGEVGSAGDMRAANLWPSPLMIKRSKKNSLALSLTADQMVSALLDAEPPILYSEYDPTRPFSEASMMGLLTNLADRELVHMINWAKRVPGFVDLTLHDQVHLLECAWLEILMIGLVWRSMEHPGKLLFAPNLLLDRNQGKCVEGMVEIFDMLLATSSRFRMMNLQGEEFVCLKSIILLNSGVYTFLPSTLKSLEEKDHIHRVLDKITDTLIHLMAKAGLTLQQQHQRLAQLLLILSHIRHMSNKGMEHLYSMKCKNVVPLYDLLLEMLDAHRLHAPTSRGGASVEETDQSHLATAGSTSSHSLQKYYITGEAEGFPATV

Estrogen receptor [3] = target: Estrogen receptor (Homo sapiens, UniProt P03372, Y537S); assay: Binding affinity to ERalpha Y537S mutant (unknown origin) expressed in Escherichia coli preincubated for 15 mins followed by ligand addition and measured after 1 hr by fluorescent polarization assay; procedure, shortened: as §1
Chain of Estrogen receptor (Homo sapiens, UniProt P03372, Y537S) (P03372 whole entry Y537S, the tested form may be a part): as the sequence (P03372 whole entry S463P) above, with P463S, Y537S counted along it

Estrogen receptor [4] = target: T1, Estrogen receptor (Homo sapiens, UniProt P03372); assay: Binding affinity to recombinant His-tagged ERalpha LBD (307 to 554 residue) (unknown origin) expressed in Escherichia coli preincubated for 15 mins followed by ligand addition and measured after 1 hr by fluorescent polarization assay; procedure, shortened: as §1
T1 sequence (P03372 whole entry): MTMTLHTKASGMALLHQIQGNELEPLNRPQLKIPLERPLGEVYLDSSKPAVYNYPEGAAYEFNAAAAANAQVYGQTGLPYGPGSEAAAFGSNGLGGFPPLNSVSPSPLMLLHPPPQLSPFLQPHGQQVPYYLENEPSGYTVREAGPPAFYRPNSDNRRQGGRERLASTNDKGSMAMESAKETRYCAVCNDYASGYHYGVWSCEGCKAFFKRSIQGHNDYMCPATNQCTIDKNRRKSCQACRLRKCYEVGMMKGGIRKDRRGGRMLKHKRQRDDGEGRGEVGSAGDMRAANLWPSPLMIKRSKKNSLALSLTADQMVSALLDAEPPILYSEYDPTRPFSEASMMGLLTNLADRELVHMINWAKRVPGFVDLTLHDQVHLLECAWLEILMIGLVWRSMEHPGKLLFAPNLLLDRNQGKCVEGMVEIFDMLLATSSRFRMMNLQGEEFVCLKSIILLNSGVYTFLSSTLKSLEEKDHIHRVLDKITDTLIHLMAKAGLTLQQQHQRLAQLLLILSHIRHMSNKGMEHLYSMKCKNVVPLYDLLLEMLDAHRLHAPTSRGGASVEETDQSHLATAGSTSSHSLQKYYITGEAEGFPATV

MCF7 [5] = assay: Antiproliferative activity against human MCF7 cells assessed as growth inhibition preincubated with estradiol for 30 mins followed by compound addition and measured after 7 days by CellTiter-Glo assay; format: functional; conditions: MCF7, 168 h, time 7 day
Procedure, shortened: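 MCF7 cells seeded in hormone-deprived media for 72 h. All wells except minimum-signal controls received 0.1 nM estradiol for 30 min, then compound in a 10-point dose series. Incubated 7 days at 37 °C, 5% CO2; ATP content read by CellTiter-Glo 2.0. Duplicate runs averaged.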

MCF7 [6] = assay: Antiproliferative activity against human MCF7 cells assessed as growth inhibition preincubated with estradiol for 30 mins followed by compound addition and measured after 72 hrs by CellTiter-Glo assay; format: functional
Estrogen receptor [7] = target: T1, Estrogen receptor; assay: Induction of ERalpha degradation in human MCF7 cells assessed as decrease in ERalpha protein expression incubated for 48 hrs by Western blot analysis; format: cell-based
[8] = target: T2, Estrogen receptor (Homo sapiens) (UniProt P03372); assay: Induction of ERalpha degradation in human MCF7 cells assessed as degradation maximum incubated for 48 hrs under starved CSS media condition by Western blot analysis relative to control; format: cell-based
T2 sequence (whole entry): T1 sequence (P03372 whole entry)
Procedure, shortened: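 MCF7 cells in hormone-deprived media (agonist mode) or full-serum media (antagonist mode) were treated with 1 μM compound over a 48 h time course. Cells were lysed and ERα was detected by western blot, with tubulin as the normalizer.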

Estrogen receptor [9] = target: T1, Estrogen receptor; assay: Induction of ERalpha degradation in human MCF7 cells assessed as decrease in ERalpha protein expression incubated for 48 hrs under hormone-deprived medium by Western blot analysis; format: cell-based
Procedure, shortened: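 In-cell western: MCF7 seeded in hormone-deprived media for 72 h, then 10-point dose series in the same media for 48 h. Minimum-signal control compound at 1 μM. Cells fixed (4% formaldehyde), permeabilized (0.1% Triton X-100), blocked (3% fish gelatin), stained for ERα and α-tubulin, imaged; ERα normalized to tubulin.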

MCF7 [10] = assay: Antitumor activity against human MCF7 cells xenografted in CD1 mouse assessed as tumor growth inhibition at 3 mg/kg, sc administered once daily for 28 days by caliper method; conditions: 672 h, read-out: TGI
[11] = Toxicity in CD1 mouse xenografted with human MCF7 cells assessed as change in body weight at 3 mg/mouse, sc administered once weekly for 28 days; conditions: in vivo, 672 h
[12] = Plasma protein binding in human; format: ADME, cell-free; conditions: read-out: PPB
[13] = Apparent permeability of compound across apical to basolateral side in MDCK cells; format: ADME, cell-based, Canis lupus familiaris; conditions: dog
[14] = Bioavailability in CD1 mouse at 10 mg/kg, sc administered as single dose […]; format: ADME, organism-based; conditions: in vivo
[15] = Solubility of compound; format: physicochemical
[16] = Volume of distribution at steady state in CD1 mouse at 0.3 mg/kg, iv administered as cassette dosing […]; format: ADME, organism-based; conditions: in vivo, read-out: Vdss
[17] = Half life in CD1 mouse at 0.3 mg/kg, iv administered as cassette dosing […]; format: ADME, organism-based; conditions: in vivo
[18] = Microsomal stability in mouse liver microsomes assessed as intrinsic clearance measured upto 60 mins; format: ADME, Microsome; conditions: read-out: CLH
Procedure, shortened: (§2)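 Compounds at 2 μM final incubated with pooled human or male mouse liver microsomes. Percent remaining measured at 0, 15, 30, 45 and 60 min and used to calculate in vitro half-life.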

[19] = AUCinfinity in CD1 mouse at 10 mg/kg, sc administered as single dose […]; format: ADME, organism-based; design: route subcutaneous, dose 10 mg/kg; conditions: in vivo
[20] = Half life in CD1 mouse at 10 mg/kg, sc administered as single dose […]; format: ADME, organism-based; conditions: in vivo
[21] = Cmax in CD1 mouse at 10 mg/kg, sc administered as single dose […]; format: ADME, organism-based; design: route subcutaneous, dose 10 mg/kg; conditions: in vivo
[22] = Clearance in CD1 mouse at 0.3 mg/kg, iv administered as cassette dosing […]; format: ADME, organism-based; conditions: in vivo
[23] = Microsomal stability in human liver microsomes assessed as intrinsic clearance measured upto 60 mins; format: ADME, Microsome; conditions: read-out: CLH; procedure, shortened: as §2
MCF7 [24] = assay: Antiproliferative activity against human MCF7 cells assessed as growth inhibition preincubated with estradiol for 30 mins followed by compound addition and measured after 7 days by CellTiter-Glo assay; conditions: MCF7, 7 days
Estrogen receptor [25] = target: T1, Estrogen receptor; assay: Induction of ERalpha degradation in human MCF7 cells assessed as decrease in ERalpha protein expression incubated for 24 hrs by Western blot analysis; format: cell-based

Chain of Estrogen receptor (Homo sapiens, UniProt P03372, D538G) (P03372 whole entry D538G, the tested form may be a part): as the sequence (P03372 whole entry S463P) above, with P463S, D538G counted along it

SMILES | IC50 (Estrogen receptor [1]) [nM] | IC50 (Estrogen receptor [2]) [nM] | IC50 (Estrogen receptor [3]) [nM] | IC50 (Estrogen receptor [4]) [nM] | GI50 (MCF7 [5]) [nM] | GI50 (MCF7 [6]) [nM] | other results
CN[C@@H](C)C(=O)N[C@H](C(=O)N1CCC[C@H]1c1nc(C(=O)c2cccc(OCCOCc3cn(CCOc4ccc(Cn5c(-c6ccc(O)cc6)c(C)c6cc(O)ccc65)cc4)nn3)c2)cs1)C1CCCCC1 | 40 | 24 | 61 | 7.3 | 51 | > 10000 | DC50 (Estrogen receptor [7]): 174 nM
Cc1ncsc1-c1ccc(CNC(=O)N2C[C@H](O)CC2C(=O)[C@H](NC(=O)C2(F)CC2)C(C)(C)C)c(OCCOCc2cn(CCOc3ccc(Cn4c(-c5ccc(O)cc5)c(C)c5cc(O)ccc54)cc3)nn2)c1 (stereo partly drawn) | 29 | 14 | 52 | 5.3 | 34 | > 10000 | DC50 (Estrogen receptor [7]): 27 nM
Oc1cccc(CN(CC2(c3ccccc3F)CCCC2)c2ccc(OCCN3CCCCC3)cc2)c1Cl | – | – | – | 8 | 68 | > 10000 | Activity [8]: 70%; DC50 (Estrogen receptor [9]): 15 nM
Oc1cccc(CN(CCCN2CCCCC2)CC2(c3ccccc3F)CCCC2)c1Cl | – | – | – | 960 | – | – | –
Cc1ncsc1-c1ccc([C@H](C)NC(=O)[C@@H]2C[C@@H](O)CN2C(=O)[C@@H](NC(=O)COCCOCCOCc2cn(CCOc3ccc(Cn4c(-c5ccc(O)cc5)c(C)c5cc(O)ccc54)cc3)nn2)C(C)(C)C)cc1 | 9.3 | 6 | 15 | 22 | 211 | > 10000 | DC50 (Estrogen receptor [9]): 9 nM
C[C@]12CC[C@@H]3c4ccc(O)cc4C[C@@H](CCCCCCCCC[S+]([O-])CCCC(F)(F)C(F)(F)F)[C@H]3[C@@H]1CC[C@@H]2O (stereo partly drawn) [FULVESTRANT] | – | – | – | – | – | – | inhibition in vivo at 3 mg/kg (MCF7 [10]): 91.6%; Activity [11]: Non-Toxic
CN(Cc1cccc(O)c1Cl)CC1(c2ccc(OCCN3CCCCC3)cc2F)CCCC1 | – | – | – | 62 | > 10000 | < 5 | –
Cc1c(-c2ccc(O)cc2)n(Cc2ccc(OCCn3cc(COCCOc4cccc5c4C(=O)N(C4CCC(=O)NC4=O)C5=O)nn3)cc2)c2ccc(O)cc12 (stereo not drawn) | 4.7 | 2.1 | 3.2 | 1.6 | 3250 | > 10000 | DC50 (Estrogen receptor [9]): 2500 nM
Oc1cccc(CN(CCN2CCCCC2)CC2(c3ccccc3F)CCCC2)c1Cl | – | – | – | > 10000 | – | – | –
Cc1ncsc1-c1ccc([C@H](C)NC(=O)[C@@H]2C[C@@H](O)CN2C(=O)[C@H](NC(=O)COCc2cn(CCOc3ccc(N(Cc4cccc(O)c4Cl)CC4(c5ccccc5F)CCCC4)cc3)nn2)C(C)(C)C)cc1 | 269 | 170 | 332 | 17 | 165 | > 10000 | fraction unbound [12]: < 0.004; Papp A→B [13]: < 0.1 ×10⁻⁶ cm/s; bioavailability [14]: 83%; solubility [15]: < 0.2 µM; Vd [16]: 1.24 L/kg; half-life [17]: 2.7 h; microsomal CLint [18]: 199 µL/min/mg; AUC(0-inf) [19]: 9.8 µM·h; half-life [20]: 21 h; Cmax [21]: 1500 nM; clearance [22]: 20 mL/min/kg; microsomal CLint [23]: 31 µL/min/mg; DC50 (Estrogen receptor [7]): 4.2 nM
Oc1cccc(CN(CC2(c3ccccc3F)CCCC2)c2ccccc2)c1Cl | – | – | – | 15 | > 10000 | < 5 | –
CN[C@H](C)C(=O)N[C@H](C(=O)N1CCC[C@H]1c1nc(C(=O)c2ccc(F)cc2)cs1)C1CCN(C(=O)COCCOCc2cn(CCOc3ccc(Cn4c(-c5ccc(O)cc5)c(C)c5cc(O)ccc54)cc3)nn2)CC1 | – | – | – | 52 | > 10000 | – | GI50 (MCF7 [24]): > 10000 nM; DC50 (Estrogen receptor [25]): > 10000 nM
CN(Cc1cccc(O)c1Cl)CC1(c2ccccc2F)CCCC1 | 7.2 | 21 | 8.1 | 15 | > 10000 | 550 | –
Oc1cccc(CN(CCOCCN2CCCCC2)CC2(c3ccccc3F)CCCC2)c1Cl | – | – | – | 83 | 3100 | > 10000 | –
CN(Cc1cccc(O)c1Cl)CC1(c2ccccc2OCCN2CCCCC2)CCCC1 | – | – | – | > 10000 | 3140 | > 10000 | –
Cc1ncsc1-c1ccc([C@H](C)NC(=O)[C@@H]2C[C@@H](O)CN2C(=O)[C@@H](NC(=O)COCc2cn(CCOc3ccc(Cn4c(-c5ccc(O)cc5)c(C)c5cc(O)ccc54)cc3)nn2)C(C)(C)C)cc1 | 287 | 21 | 8.1 | 11 | 247 | > 10000 | DC50 (Estrogen receptor [9]): 20 nM
Cc1ncsc1-c1ccc([C@H](C)NC(=O)[C@@H]2C[C@@H](O)CN2C(=O)[C@@H](NC(=O)COCCOCc2cn(CCOc3ccc(Cn4c(-c5ccc(O)cc5)c(C)c5cc(O)ccc54)cc3)nn2)C(C)(C)C)cc1 | 27 | 18 | 38 | 22 | 335 | > 10000 | DC50 (Estrogen receptor [9]): 20 nM
CN(Cc1cccc(O)c1Cl)C(C1CCCC1)C(F)(F)F (stereo not drawn) | 45 | 110 | 24 | 71 | > 10000 | 460 | –
